# Screens from PubChem.
# SUMO1 PPI mod – alters human SUMO1 binding to SIM partners; SUMO1 binding to a labelled peptide, TR-FRET, 1 h; actives 0.33% (n = 360,000); P63165; inhibition, % at 20 µM
# HCV NS3 hel inh – inhibitors of Hepatitis C virus NS3 helicase. NS3 helicase DNA unwinding, Cy5 molecular beacon fluorescence. inhibition, % at 10.9 µM. actives 0.56% (n = 290,000);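 active = inhibition above the mean of all tested compounds plus 3 SD, set per campaign, cut at about 35% in these data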
#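 System: NS3 helicase fragment of HCV / Schedule: 1 h at 25 °C / Control set: DMSO alone as 0% and 110 µM thioflavine S as 100% / Reagent: Cy5/quencher beacon DNA duplex and ATP to start / Technique: Cy5 fluorescence / Replication: singlicate / Evaluation: % inhibition of end-to-start signal ratio versus controls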
# Pemphigus Ab inh – inhibitors of pemphigus antibody binding to human desmoglein-3; DSG3-coupled beads, scFv-anti-DSG3-GFP binding, flow cytometry; active compounds read low; actives 0.48% (n = 310,000); P32926; binding (percent of control), % at 10 µM;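 active = binding more than 3 SD below its plate's average and above zero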;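 note: hits lower antibody fragment binding to DSG3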
# Target sequence (P32926 whole entry, looked up, the tested form may be a part): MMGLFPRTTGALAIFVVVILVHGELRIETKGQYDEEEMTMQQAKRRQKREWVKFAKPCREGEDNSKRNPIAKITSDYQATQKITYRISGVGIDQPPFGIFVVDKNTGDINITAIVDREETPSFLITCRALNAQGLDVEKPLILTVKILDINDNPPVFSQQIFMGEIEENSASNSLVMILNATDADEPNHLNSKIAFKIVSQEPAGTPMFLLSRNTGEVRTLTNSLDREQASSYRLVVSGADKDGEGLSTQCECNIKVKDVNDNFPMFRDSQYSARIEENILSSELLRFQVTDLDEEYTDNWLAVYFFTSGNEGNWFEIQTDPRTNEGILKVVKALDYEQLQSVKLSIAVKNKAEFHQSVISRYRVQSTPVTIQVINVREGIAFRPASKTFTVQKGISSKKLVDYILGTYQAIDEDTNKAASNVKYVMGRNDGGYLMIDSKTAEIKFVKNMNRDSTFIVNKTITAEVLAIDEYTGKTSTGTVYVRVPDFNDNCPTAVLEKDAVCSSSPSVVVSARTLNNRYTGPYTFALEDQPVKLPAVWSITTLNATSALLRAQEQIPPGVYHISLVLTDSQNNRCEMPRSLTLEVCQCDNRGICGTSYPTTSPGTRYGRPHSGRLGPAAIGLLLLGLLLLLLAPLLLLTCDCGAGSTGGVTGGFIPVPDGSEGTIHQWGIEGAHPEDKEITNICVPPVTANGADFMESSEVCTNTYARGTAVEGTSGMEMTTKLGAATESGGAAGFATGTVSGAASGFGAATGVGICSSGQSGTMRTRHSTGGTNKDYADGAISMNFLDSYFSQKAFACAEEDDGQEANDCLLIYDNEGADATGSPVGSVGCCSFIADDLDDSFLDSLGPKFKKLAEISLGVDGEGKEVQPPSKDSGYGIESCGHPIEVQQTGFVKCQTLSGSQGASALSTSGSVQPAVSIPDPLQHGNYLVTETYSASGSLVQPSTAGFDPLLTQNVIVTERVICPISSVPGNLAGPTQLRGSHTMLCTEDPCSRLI
# UHRF1 binding – UHRF1 methyl-DNA binding inhibition. actives 0.75% (n = 370,000). inhibition, % at 4.4 µM. UHRF1 binding to methylated oligo, TR-FRET. AID 687016. Q96T88; in the data active = inhibition above about 21%;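 note: UHRF1 SRA domain binding a hemimethylated CpG hairpin DNA probe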
# DNMT1 block – DNMT1 (human) enzyme inhibition | P26358 | DNMT1 molecular beacon, Hinp1I cleavage, fluorescence | inhibition (reported as % activation of signal), % at 10 µM | actives 0.83% (n = 360,000); in the data active = inhibition above about 50%
# MBD2 inh – inhibitors of human MBD2 binding to methylated oligonucleotide | Q9UBB5 | TR-FRET | inhibition, % at 4.4 µM | actives 0.31% (n = 370,000) | AID 686964; in the data active = inhibition above about 13%
# NS3 helicase cf – confirmation of Hepatitis C virus NS3 helicase inhibitors; NS3 helicase DNA unwinding, Cy5 molecular beacon fluorescence; inhibition, % at 10.9 µM; shares compounds with HCV NS3 hel inh; actives 31% (n = 1,600);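 active = inhibition above the mean of all tested compounds plus 3 SD, cutoff set per campaign, cut at about 36% in these data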
# DNA FID counter – counter-screen for HCV NS3 helicase inhibitors: DNA intercalator displacement; shares compounds with HCV NS3 hel inh; DNA fluorescent intercalator displacement, fluorescence; inhibition, % at 7.9 µM; actives 4% (n = 1,600);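 note: higher means more displacement of ethidium bromide from the DNA hairpin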
# A number is an active result; – = inactive; · = no result given. This is a sample that favours compounds with a hit; in the whole collection about 2.5% have one here. Cut-off read from the data, not from the text of the source, unless noted: active = inhibition above about 37%; inactive = the rest.
SMILES,SUMO1 PPI mod,HCV NS3 hel inh,Pemphigus Ab inh,UHRF1 binding,DNMT1 block,MBD2 inh,others
Clc1ccc(Nc2nc3cccnc3s2)cc1,–,–,–,–,–,–,
O=C(O)c1ccccc1-c1ccccc1C(=O)NNc1ccc([N+](=O)[O-])cc1,–,38,–,–,–,–,NS3 helicase cf=–;DNA FID counter=–
CC(/C=N/n1c(-c2cc(C)[nH]n2)n[nH]c1=S)=C\c1ccco1,–,45.4,·,–,–,–,NS3 helicase cf=–;DNA FID counter=–
Cc1ccc2c(CN(C)Cc3cccc(F)c3)cc(=O)oc2c1C,–,–,–,–,–,–,
CCN(CC)C(=O)c1c(-c2ccccc2)oc2ccc(O)cc12,–,–,–,–,–,–,
COC(=O)c1cccc(S(=O)(=O)N2CCCCC2)c1,–,–,–,–,–,–,
COc1ccc(OC)c(NC(=O)c2nc(-c3ccccc3)oc2C)c1,–,–,82.7,–,–,–,
COc1ccccc1-c1c(C)nn2c(N3CCN(c4ccccc4OC)CC3)cc(C)nc12,–,–,–,25.7,–,–,
O=C(COc1ccccc1)N/N=C/c1ccc([N+](=O)[O-])o1,–,41.4,–,–,–,–,NS3 helicase cf=–;DNA FID counter=–
COc1ccc(-c2cc(NC=O)c3ncc(-c4cccc(C(=O)NCCN(C)C)c4)n3c2)c(OC)c1,–,·,·,–,–,–,
Cc1ccc(C)c2[nH]c(=O)c(C(c3nnnn3Cc3ccccc3)N3CCc4ccccc4C3)cc12 (stereo not drawn),–,–,–,–,–,–,
CC(C)(C)c1ccc(S(=O)(=O)/N=C2\C=C(NS(=O)(=O)c3ccccc3)C(=O)c3ccccc32)cc1,–,43,–,–,–,–,NS3 helicase cf=82;DNA FID counter=60
O=C(c1cccnc1)N1CCc2ccccc2C1,–,–,–,–,–,–,
O=C(O)CN1C(=O)/C(=C\c2ccccc2OCc2ccc(Cl)cc2)SC1=S,–,43,–,–,–,–,NS3 helicase cf=70;DNA FID counter=–
CCOC(=O)C1CCN(c2c(NCCCN3CCN(Cc4ccccc4)CC3)c(=O)c2=O)CC1,–,–,–,–,–,–,
CCN(CC)CCn1cnc2c([nH]c3cccc(OC)c32)c1=O,–,42,–,–,–,–,NS3 helicase cf=–;DNA FID counter=–
Cn1c(N/N=C/c2cccs2)cc(=O)n(C)c1=O,–,–,–,–,–,–,
CCCCn1c(N)c(-c2nc3ccccc3s2)c2c([N+](=O)[O-])nn(CC)c(=O)c21,–,–,–,–,–,–,
CC1(C)Cc2c(sc3[nH]c(=S)n(Cc4ccco4)c(=O)c23)CO1,–,–,–,–,–,–,
O=C(/C=C/c1ccccc1)Oc1ccc(C(=S)N2CCOCC2)cc1,–,–,–,28.3,–,–,
Cc1sc(NC(=O)CSc2nnc(-c3ccccc3)o2)c(C#N)c1C,–,38,–,–,–,–,NS3 helicase cf=–;DNA FID counter=–
O=C(O)CN1C(=O)/C(=C\c2cc(Br)ccc2OCc2ccc(Cl)cc2Cl)SC1=S,78,76,–,·,95,·,NS3 helicase cf=86;DNA FID counter=52
O=C(NCCc1ccccc1)c1ccc(=O)oc1,–,–,–,–,–,–,
CCNc1nnc(-c2ccc(C)cc2)o1,–,51.9,–,–,–,–,NS3 helicase cf=–;DNA FID counter=–
CC(=O)NCCc1nc2cc(NS(=O)(=O)c3ccc(Cl)cc3)ccc2n1C,–,36.7,–,–,–,–,NS3 helicase cf=–;DNA FID counter=–
SMILES,SUMO1 PPI mod,HCV NS3 hel inh,Pemphigus Ab inh,UHRF1 binding,DNMT1 block,MBD2 inh,others
S=c1[nH]nc(COc2ccc(Cl)cc2)n1Cc1ccco1,–,36.4,–,–,–,–,NS3 helicase cf=–;DNA FID counter=–
Cc1cc(=O)n2[nH]cc(-c3ccccc3)c2n1,–,–,–,–,–,–,
CCOC(=O)Cn1c(=NC(=O)C2COc3ccccc3O2)sc2cc(S(N)(=O)=O)ccc21 (stereo not drawn),–,55.8,–,–,–,–,NS3 helicase cf=–;DNA FID counter=–
O=C(O)/C(=C\c1cccc([N+](=O)[O-])c1)c1ccc(S(=O)(=O)N2CCCCC2)s1,–,44,–,–,–,–,NS3 helicase cf=54;DNA FID counter=–
CC[C@@H](C)[C@H](NC(=O)Cc1c(C)c2c(cc(C)c3c(C)c(C)oc32)oc1=O)C(=O)O,–,37,–,–,–,–,NS3 helicase cf=–;DNA FID counter=–
O=C(Nc1cc(C(F)(F)F)ccc1N1CCOCC1)C1Cc2ccccc2CN1C(=O)c1ccco1 (stereo not drawn),–,57,–,–,–,–,NS3 helicase cf=–;DNA FID counter=–
C#CCSC1=C(C#N)C(c2cccs2)C(C(=O)OCC)=C(C)N1 (stereo not drawn),–,46,–,–,–,–,NS3 helicase cf=–;DNA FID counter=–
COc1ccc2c(c1)c(=O)oc1cc(OCC(=O)N3CCCC(C)C3)ccc12 (stereo not drawn),–,–,·,–,–,–,
NS(=O)(=O)c1ccc(CCNC(=O)c2cc3ccccc3s2)cc1,–,50.8,–,–,–,–,NS3 helicase cf=–;DNA FID counter=–
O=C1C(=Cc2ccc(Br)o2)C(=O)c2ccccc21,103,45,94,·,108,·,NS3 helicase cf=85;DNA FID counter=–
CC1CCc2c(sc(NC(=O)CSc3nnc(-c4ccccc4)o3)c2C#N)C1 (stereo not drawn),–,47,–,–,–,–,NS3 helicase cf=–;DNA FID counter=–
C/C=C(/C)C(=O)Nc1cccc(C2=NOC3(C2)C[C@@H](C(N)=O)N(C(=O)CC(c2ccccc2)c2ccccc2)C3)c1 (stereo partly drawn),–,·,–,–,–,–,
O=C(O)c1cccc(Cn2cc(Cl)cn2)c1,–,–,–,–,–,–,
COc1ccc(-c2nn(-c3ccccc3)cc2C=O)cc1[N+](=O)[O-],–,–,–,–,–,–,
Cc1cccc(-c2nc3ccccc3c(=O)n2NC(=S)N(C)C)c1,–,39,–,–,–,–,NS3 helicase cf=–;DNA FID counter=–
COc1cccc(/C=N/NC(=O)c2oc3nc(-c4ccccc4)cc(-c4ccco4)c3c2N)c1,–,38.9,–,–,–,–,NS3 helicase cf=–;DNA FID counter=–
Cc1csc(SC(C)C(=O)Nc2ccccc2C)n1 (stereo not drawn),–,·,·,–,–,–,
Cc1cccc(NC(=O)CN2C(=O)N/C(=C/c3ccc(C)o3)C2=O)c1,–,–,–,88,–,–,
Cc1cc(C)n(-c2ccc(C(=O)OCC(=O)c3ccc(Br)s3)cc2)n1,–,50.4,–,–,–,–,NS3 helicase cf=–;DNA FID counter=–
Cc1cccc(NC(=S)Nc2ccc(N3CCOCC3)cc2)c1C,–,40,–,–,–,–,NS3 helicase cf=–;DNA FID counter=–
CN(C)c1ccc(C(=O)c2ccccc2C(=O)O)c(O)c1,–,–,–,–,–,–,
CNC(=O)COC(=O)/C=C/c1cn(-c2ccccc2)nc1-c1ccc(C)o1,–,–,–,–,–,–,
CC(C)C[C@@H](CNCC(=O)[C@H](Cc1ccccc1)NC(=O)c1[nH]cnc1C(=O)N[C@@H](C)CN)NC(=O)c1nc[nH]c1C(=O)N[C@@H](C)C(=O)O,–,·,–,22.6,–,–,
FC(F)(F)c1ccc(C2Nc3cccc4cccc(c34)N2)cc1,–,–,–,–,–,–,
